Most compounds without a hit are left out; they make up all but 3.1% or so of the library.
CHO parental Ca: signal in parental CHO cells, OX1R antagonist counter-screen | AID 463079 | parental CHO-K1, ATP-induced calcium, Fluo-8 fluorescence | inhibition, % at 5.6 µM | actives 0.63% (n = 330,000);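 active means inhibition above that plate's mean sample inhibition plus 3 SD, cut at about 26% in these data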
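Measured by: calcium-sensitive Fluo-8 fluorescence / Test system: CHO parental line / Controls: ATP-challenged DMSO wells low, unchallenged DMSO wells high / Measure: % inhibition / Compound: single nominal dose of 5.6 µM per compound / Replicates: single well per compound, no replicates / Reagent: ATP as calcium-mobilizing challenge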
GalR3 antagonist: antagonists of human GalR3; HEK293 GalR3-CNG cAMP membrane potential fluorescence; galR3 body fused to GalR1 C-terminus; inhibition, % at 3 µM; actives 0.44% (n = 360,000); AID 651719;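 active means inhibition above the screen-wide average plus 3 SD, cut at about 13% in these data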;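 further: forskolin and galanin both at EC90 stimulate the cells; cAMP rise reported by CNG channel membrane potential dye signal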
Target sequence (O60755 1-299 limits assumed): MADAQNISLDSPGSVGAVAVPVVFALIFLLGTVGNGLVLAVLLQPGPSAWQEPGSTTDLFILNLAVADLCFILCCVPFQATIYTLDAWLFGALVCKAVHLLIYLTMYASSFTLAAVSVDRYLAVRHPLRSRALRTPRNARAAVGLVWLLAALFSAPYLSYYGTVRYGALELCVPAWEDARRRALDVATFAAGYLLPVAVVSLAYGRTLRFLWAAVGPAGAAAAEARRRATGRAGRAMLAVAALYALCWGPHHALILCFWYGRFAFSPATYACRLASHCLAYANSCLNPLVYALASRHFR
OX1R antag-1: blocks the human orexin 1 receptor; actives 1.8% (n = 330,000); OX1R-expressing cells, FRET antagonist read-out; O43613; inhibition, % at 6.6 µM; in the data active means inhibition mostly above about 38%, no sharp cut-off; inactive means mostly below about 40%
OX1R antag-2: antagonists of human orexin 1 receptor; AID 434989; actives 0.43% (n = 330,000); CHO/OX1R cells, Fluo-8 calcium fluorescence, orexin A; inhibition, % at 5 µM; O43613;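 active means inhibition above its plate's threshold, mean inhibition of all tested compounds on the plate plus 3 SD, cut at about 37% in these data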
GPR7 antagonist: antagonists of human GPR7 (neuropeptides B/W receptor 1); P48145; GPR7-expressing cells, fluorescence antagonist assay; inhibition, % at 4.4 µM; actives 1.1% (n = 290,000); AID 1861; in the data active means inhibition above about 16%, passing the limit was not always enough;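 further: cells stimulated with the agonist NPW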
Target sequence (P48145 whole entry, looked up): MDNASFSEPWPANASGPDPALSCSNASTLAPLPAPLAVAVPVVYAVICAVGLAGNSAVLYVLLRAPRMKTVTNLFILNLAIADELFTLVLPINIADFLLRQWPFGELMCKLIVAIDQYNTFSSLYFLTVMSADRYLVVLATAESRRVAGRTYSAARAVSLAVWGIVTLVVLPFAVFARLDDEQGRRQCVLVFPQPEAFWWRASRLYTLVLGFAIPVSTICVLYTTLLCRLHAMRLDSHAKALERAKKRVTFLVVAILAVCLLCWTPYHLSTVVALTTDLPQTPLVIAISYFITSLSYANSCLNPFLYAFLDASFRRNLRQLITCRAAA
GalR3 conf: confirmation of human galanin receptor 3 antagonists; actives 59% (n = 1,600); AID 652245; HEK293 GalR3 CNG cAMP biosensor, membrane potential fluorescence; galR3 fused to GalR1 carboxy tail; challenged with forskolin and galanin at EC90; inhibition, % at 3 µM; shares compounds with GalR3 antagonist;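 active means inhibition above the primary screen's cutoff, the mean inhibition of all screened compounds plus 3 SD, cut at about 13% in these data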
HEK-CNG parental: parental cell agonism counter-screen for GalR3 antagonists; shares compounds with GalR3 antagonist; actives 10% (n = 1,600); activation, % at 3 µM; HEK293-CNG parental cells, cAMP membrane potential fluorescence; normalised: DMSO wells 0%, forskolin wells 100%; in the data active means activation above about 1.3%
Large screens that a line does not name were inactive (follow-up assays come after a bar, where shown).

CCOC(=O)C(=Cc1ccc(OCc2ccc([N+](=O)[O-])cc2)c(OC)c1)C(=O)OCC	none (no result: GalR3 antagonist) | GalR3 conf inactive | HEK-CNG parental inactive
CC(=O)c1ccc(NC(=O)c2ccc([N+](=O)[O-])o2)cc1	none (no result: CHO parental Ca, OX1R antag-1, OX1R antag-2)
O=C(c1cccnc1Cl)N1CCOCC1	GalR3 antagonist 13.1 | GalR3 conf inactive | HEK-CNG parental inactive
Cc1cc(=O)[nH]c(N/N=C/c2cccc([N+](=O)[O-])c2)n1	none
O=C(Cc1ccccc1)Nc1scc(-c2ccccc2)c1C(=O)N1CCOCC1	none (no result: GalR3 antagonist)
O=C(CSc1nc2ccc([N+](=O)[O-])cc2s1)NC1CCS(=O)(=O)C1 (configuration not stated)	none
CC(CN)(NS(=O)(=O)c1ccccc1)c1ccccc1 (configuration not stated)	none (no result: CHO parental Ca, OX1R antag-1, OX1R antag-2)
Cc1cnc(C(=O)OCC(=O)Nc2ccc(Oc3ccccc3)cc2)cn1	none
COc1ccc(CNC(=O)c2cnn3c(C(F)F)cc(C)nc23)cc1OC	GalR3 antagonist 15 | GalR3 conf 20 | HEK-CNG parental inactive
CC(C)NC(=O)CN1C(=O)C(=O)c2ccccc21	none
c1ccc(CC2CCN(c3ncnc4sccc34)CC2)cc1	GalR3 antagonist 70.1 (no result: CHO parental Ca, OX1R antag-1, OX1R antag-2) | GalR3 conf 87.8 | HEK-CNG parental inactive
COCC(C)n1c(SCC(=O)Nc2c(C)n(C)n(-c3ccccc3)c2=O)nc2ccccc2c1=O (configuration not stated)	none (no result: GPR7 antagonist)
C=CCn1c(COc2ccc(Cl)cc2)nnc1SCC(=O)c1c(N)n(C)c(=O)n(C)c1=O	GalR3 antagonist 16 | GalR3 conf inactive | HEK-CNG parental inactive
O=C(Nc1ccc(Oc2cccnc2)cc1)C1CCN(Cc2cc(Cl)ccc2O)CC1	none
CCc1c(-c2ccc(OC)cc2)ncn1CCc1ccccc1OC	none (no result: CHO parental Ca, OX1R antag-1, OX1R antag-2, GPR7 antagonist)
N#CCc1ccc(NC(=O)c2ccc(CN3CCc4ccccc4C3)cc2)cc1	GalR3 antagonist 30.4 | GalR3 conf 105.0 | HEK-CNG parental inactive
Cc1ccc([N+](=O)[O-])c(OCCN2CCC(Cc3ccccc3)CC2)c1	none
CCc1ccc([C@H]2[C@@H]3C(=O)C[C@@H]4C(=O)N(Cc5ccccc5)C(=O)[C@@H]4[C@@H]3CN2S(=O)(=O)c2ccc(C)cc2)cc1	none (no result: CHO parental Ca, OX1R antag-1, OX1R antag-2, GPR7 antagonist)
O=C1NC(=O)C2(CCOc3ccc(F)cc32)N1 (configuration not stated)	none (no result: CHO parental Ca, OX1R antag-1, OX1R antag-2, GPR7 antagonist)
FC(F)(F)c1cnc(N2CCCN(C(=S)Nc3ccccc3)CC2)c(Cl)c1	GalR3 antagonist 40 | GalR3 conf 80 | HEK-CNG parental inactive
O=c1cc(CSc2nnc(-c3cccs3)n2Cc2ccccc2)nc2sc3ccccc3n12	CHO parental Ca 52, GalR3 antagonist 74, GPR7 antagonist 30 | GalR3 conf 108 | HEK-CNG parental inactive
CN(C)S(=O)(=O)N1CCC(Oc2cccc(C(=O)NC3CCCCCC3)c2)CC1	GalR3 antagonist 28.9 | GalR3 conf 99.9 | HEK-CNG parental inactive
CC(=O)Nc1ccc(S(=O)(=O)NCC(=O)OCC(=O)N2CCc3ccccc32)cc1	GalR3 antagonist 13 | GalR3 conf inactive | HEK-CNG parental inactive
CCc1cc(Cn2nc(-c3ccccc3)cc2C(=O)NCCOC)on1	none (no result: GPR7 antagonist)
C[C@@H]1CN([C@H](C)CO)C(=O)CCCn2cc(nn2)CO[C@H]1CN(C)C(=O)Nc1ccc2c(c1)OCCO2	none (no result: CHO parental Ca, OX1R antag-1, OX1R antag-2, GPR7 antagonist)
COC(=O)C1=C(C)N(Cc2ccccc2)C(=S)NC1c1ccc(Cl)cc1 (configuration not stated)	none (no result: CHO parental Ca, OX1R antag-1, OX1R antag-2, GPR7 antagonist)
CCN1/C(=C/c2ccc3cc(C)ccc3[n+]2CC)Sc2cc(C)ccc21	GalR3 antagonist 50 (no result: CHO parental Ca, OX1R antag-1, OX1R antag-2) | GalR3 conf 62 | HEK-CNG parental 6.2
Cc1cccc(NC(=O)CN(C)S(=O)(=O)c2ccc(-c3ccc(=O)[nH]n3)s2)c1C	GalR3 antagonist 80 | GalR3 conf inactive | HEK-CNG parental inactive
Cc1ccc(S(=O)(=O)CC(=O)Nc2ncc([N+](=O)[O-])s2)cc1	none
COc1cccc(NC(=O)N(Cc2ccco2)C(C)c2cccs2)c1 (configuration not stated)	none
COCC(=O)N[C@@H]1c2ccccc2CC[C@@H]1OCc1ccccc1	none (no result: GPR7 antagonist)
N#C/C(=C\c1cc2c(cc1Br)OCO2)c1ccc(C(=O)O)cc1	CHO parental Ca 100, GalR3 antagonist 17 | GalR3 conf inactive | HEK-CNG parental 1.2
Cc1ccc(N2C(=O)C3C4C=CC(CNC(=S)Nc5ccc(F)cc5)(O4)C3C2=O)cc1 (configuration not stated)	none
O=C(NCCN1C(=O)S/C(=C\c2ccc(OC(F)F)cc2)C1=O)c1cnccn1	GalR3 antagonist 15 | GalR3 conf inactive | HEK-CNG parental inactive
O=C(CNC(=O)c1ccc(OC(F)F)cc1)Nc1cccc(S(=O)(=O)N2CCCC2)c1	none (no result: GPR7 antagonist)
COc1ccc(S(=O)(=O)N2CCCCCC2)cc1C(=O)N(C)CCOc1ccccc1	none (no result: GPR7 antagonist)
CC1CN(C(=O)c2ccc(NS(=O)(=O)c3cccc(Cl)c3)cc2)CC(C)O1 (configuration not stated)	none (no result: CHO parental Ca, OX1R antag-1, OX1R antag-2)
Cc1ccc2c(c1)C1C3CCC(C3)C1S(=O)N2 (configuration not stated)	GalR3 antagonist 18.0 | GalR3 conf inactive | HEK-CNG parental inactive
CCOc1ccc(C2=Nn3c(nnc3-c3ccccc3OC)SC2)cc1	GalR3 antagonist 22 | GalR3 conf 45 | HEK-CNG parental 2.2
CCCc1ccccc1OCCNS(=O)(=O)c1cc2c(cc1C)OCC(=O)N2	none
O=C(CSc1ncc(C(F)(F)F)cc1Cl)NCC1CCCO1 (configuration not stated)	GalR3 antagonist 13 | GalR3 conf inactive | HEK-CNG parental inactive
CCNc1nc(CN2CCCCC2)nc2scc(-c3ccccc3)c12	GalR3 antagonist 19 | GalR3 conf 22 | HEK-CNG parental 5.7
c1ccc(Cn2cc(CCOCc3ccccn3)c3ccccc32)cc1	none (no result: CHO parental Ca, OX1R antag-1, OX1R antag-2, GPR7 antagonist)
COc1ccccc1-n1ccnc1SCC(=O)NCC1CCCO1 (configuration not stated)	none

Assay outcomes as filed in PubChem.
